A word on the Kd: it is the free concentration of one partner at which half of the binding sites on the other are occupied at equilibrium, for simple one-to-one binding. A low value points to a tighter complex. The term EC50 denotes the concentration at which the effect is half-maximal. As a reminder, the Ki is a measure of affinity in units of concentration, obtained from inhibition or displacement.

Where two headings read alike, the source gives them in different places.

Experiment [1] addresses T1, RhoGDIα (Homo sapiens, UniProt P52565).
T1 sequence (P52565 1-204): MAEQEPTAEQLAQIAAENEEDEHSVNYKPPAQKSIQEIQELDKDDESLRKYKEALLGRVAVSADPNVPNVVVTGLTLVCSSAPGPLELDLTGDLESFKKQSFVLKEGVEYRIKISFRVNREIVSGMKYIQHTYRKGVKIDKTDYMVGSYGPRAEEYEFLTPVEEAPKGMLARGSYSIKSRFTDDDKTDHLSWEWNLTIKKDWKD
The class given is binding. The method, boiled down: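 RhoGDIα at 500 nM in 2.8 mL Buffer B (pH 7.5 Tris) in screw-top sealed cuvette with minimal headspace; halothane 0–800 µM; 60 min at room temperature. Steady-state tryptophan emission spectra, excitation 295 nm. Quenching taken as FQ/F0, averaging >10 points at the emission maximum. Fitted to Eq. 1 for Kd, h and maximal quenching.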

Experiment [2] has as its target T1, RhoGDIα. Put plainly: Photo-affinity labeling of RhoGDIα with azialcohols, LC-MSMS. The format is binding.
For the next experiment, the target named is T2, RhoGDIα–Cdc42 complex (Homo sapiens, UniProt P52565).
T2 sequence (P52565 1-204): T1 sequence (P52565 1-204)
The class given is biochemical. Particulars: for effect on association of Cdc42 with membranes (Req,Cdc42) / Cdc42–RhoGDIα Dissociation h: with EDTA and GMPPNP; for Cdc42–RhoGDIα Dissociation h: fit to Eq. 6. In outline: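 SPR on L1 chip at 25°C. Running buffer 10 mM HEPES pH 7.4, 150 mM NaCl. Surface cleaned with 10 mM CHAPS; POPC/POPS (4:1) 100 nm LUV captured at 5 µL/min for 15 min; conditioned with 10 mM glycine pH 1.5 and 10 mM NaOH. RhoGDIα–Cdc42 complex typically 0.5 µM in Buffer A with 50 µM GMPPNP and n-alkanol. 14.3 mM EDTA initiated exchange and dissociation. Req from first-order fits versus complex concentration.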

Experiment [3] concerns the target T1, RhoGDIα. The format is binding. In outline:
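For n-alkanols, halothane was equilibrated first, then alkanol titrated from stocks while emission at 330 nm was tracked; buffer-only additions controlled for halothane evaporation. For AGGC (0–300 µM), 30 min preincubation ±1 mM halothane in gas-tight syringes, then dilution into cuvette. Recovery […] fitted by Hill-type equation (EC50, Fmax, h).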
This is another data set of the same source.

The target in a further experiment is Cdc42 (Homo sapiens, UniProt P60953). Particulars: 50 mM (results not shown).
Cdc42, sequence (P60953 whole entry): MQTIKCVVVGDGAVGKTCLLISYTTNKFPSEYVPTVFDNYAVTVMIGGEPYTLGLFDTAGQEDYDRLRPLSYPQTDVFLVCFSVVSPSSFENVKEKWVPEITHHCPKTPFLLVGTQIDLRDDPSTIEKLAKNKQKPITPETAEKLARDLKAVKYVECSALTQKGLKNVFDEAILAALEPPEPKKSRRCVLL
The mark [4] stands for this setting: read-out: Halothane Binding EC50, 0.2 mM halothane, RhoGDIα 500 nM, fit to Eq. 2.
The mark [5] stands for this setting: read-out: Halothane Binding KI, 0.2 mM halothane, calculated using Eq. 3.

At RhoGDIα [1], `FC(F)(F)C(Cl)Br` (stereo not shown) [halothane, 2-bromo-2-chloro-1,1,1-trifluoroethane] gave a Kd of 0.147 ± 0.007 mM. Besides, the “blue shift in the emission maxima” value at RhoGDIα [1] (dose dependent, halothane 0–800 µM) is ~ 2 nm. Also, at RhoGDIα [1] (fit to Eq. 1), the “Hill coefficient h for halothane binding” value was found to be 0.91±0.2. In addition, the “plateau tryptophan fluorescence intensity, of the original signal” value on RhoGDIα [1] (halothane 0–800 µM) is given as ~ 30%.

As for `CC1(CCO)N=N1` [3-azibutanol], at RhoGDIα [2] (AGGC +), the “Lowest 3-azialcohol concentration where photoincorporation was detected” value worked out at 100 µM. Further, the “Residue photolabeled / photolabeled peptide” value on RhoGDIα [2] (AGGC –) was “Photolabeled peptide not detected”.

For `CCCCCCO` [n-hexanol], the “effect on association of Cdc42 with membranes (Req,Cdc42)” value at RhoGDIα–Cdc42 complex is listed as “unaffected”. In addition, the “effect on halothane-induced tryptophan quenching” value on RhoGDIα [3] (0.2 mM halothane) is reported as “did not reach saturation within the concentration range used”.

Consider `CCO` [n=2, ethanol], for which the “Cdc42–RhoGDIα Dissociation h” value on RhoGDIα–Cdc42 complex turned out to be 1.2 ± 0.2. Moreover, at RhoGDIα [3] (0.2 mM halothane, fit to Eq. 2), the “Halothane Binding h” value was found to be 1.4 ± 0.4. Further, the EC50 at RhoGDIα [3] (setting [4]) stood at 100 ± 58 mM. Besides, the Ki at RhoGDIα [3] (setting [5]) was 42 ± 24 mM.

Turning to `CC(=O)N[C@@H](CSC/C=C(\C)CC/C=C(\C)CC/C=C(\C)CCC=C(C)C)C(=O)O` [AGGC, N-acetyl geranylgeranyl cysteine], the “effect on RhoGDIα tryptophan fluorescence in the absence of halothane” value at RhoGDIα [3] (control without halothane (results not shown)) is on record as “unaffected”. Moreover, the Ki on RhoGDIα [3] (read-out: KI for the displacement of halothane, from EC50 by Eq. 3) was 0.01 mM.

Regarding `CCCCCC1(CCO)N=N1` [3-azioctanol], the “Lowest 3-azialcohol concentration where photoincorporation was detected” value on RhoGDIα [2] (AGGC +) and at RhoGDIα [2] (AGGC –) was 10 µM each time. In addition, the “photolabeling of E193” value on RhoGDIα [2] (at levels up to 1 mM) was “not photolabeled”.

As to `CCCO` [n=3], at RhoGDIα [3] (0.2 mM halothane, fit to Eq. 2), the “Halothane Binding Fmax” value was 40 ± 9 and the “Halothane Binding h” value is given as 1.2 ± 0.2. The EC50 on RhoGDIα [3] (setting [4]) turned out to be 48 ± 4.5 mM. Further, the Ki at RhoGDIα [3] (setting [5]) was 20 ± 2 mM.

As for `CCCCCCCO` [n-heptanol], the “effect on association of Cdc42 with membranes (Req,Cdc42)” value at RhoGDIα–Cdc42 complex is “unaffected”. Further, at RhoGDIα [3] (0.2 mM halothane), the “effect on halothane-induced tryptophan quenching” value was “negligible effects”.

Consider `CCCCO` [n=4, n-butanol], for which the “effect on association of Cdc42 with membranes” value at RhoGDIα–Cdc42 complex (in the absence of EDTA and GMPPNP) is on record as “negligible effects”. Also, at RhoGDIα–Cdc42 complex, the “Cdc42–RhoGDIα Dissociation h” value turned out to be 1.5 ± 0.3. The “effect on rate and extent of exchange of MANT-GDP for GDP” value at Cdc42 is reported as “neither the rate nor the extent of exchange of MANT-GDP for GDP were affected”. Moreover, the “Fmax for displacement of halothane” value at RhoGDIα [3] (0.1 mM halothane) worked out at 0.55 ± 0.06; at RhoGDIα [3] (0.2 mM halothane), 0.59 ± 0.04; at RhoGDIα [3] (0.5 mM halothane) it was 0.59 ± 0.05; at RhoGDIα [3] (1.0 mM halothane) it was 0.65 ± 0.08. Also, the “h for displacement of halothane” value at RhoGDIα [3] (0.1 mM halothane) stood at 1.0 ± 0.4; at RhoGDIα [3] (0.2 mM halothane) it was 1.1 ± 0.2; at RhoGDIα [3] (0.5 mM halothane), 1.0 ± 0.1; on RhoGDIα [3] (1.0 mM halothane) it was 1.2 ± 0.2. In addition, the “Halothane Binding Fmax” value at RhoGDIα [3] (0.2 mM halothane, fit to Eq. 2) was 51 ± 4. For the same compound, the “Halothane Binding h” value at RhoGDIα [3] (0.2 mM halothane, fit to Eq. 2) turned out to be 1.1 ± 0.1. Moreover, at RhoGDIα [3] (independent of halothane concentration or chain length), the Hill coefficient h is listed as ~ 1. Besides, the EC50 at RhoGDIα [3] (read-out: EC50 for displacement of halothane, 0.1 mM halothane) turned out to be 3 ± 1 mM; at RhoGDIα [3] (read-out: EC50 for displacement of halothane, 0.2 mM halothane) it was 11 ± 3 mM; on RhoGDIα [3] (read-out: EC50 for displacement of halothane, 0.5 mM halothane) it was 22 ± 5 mM; on RhoGDIα [3] (read-out: EC50 for displacement of halothane, 1.0 mM halothane) it was 52 ± 8 mM; at RhoGDIα [3] (setting [4]), 10 ± 3 mM. On RhoGDIα [3] (setting [5]), the Ki is 4.2 ± 1.2 mM.
